# In ChEMBL document CHEMBL1811814, “Synthesis and evaluation of indole, pyrazole, chromone and pyrimidine based conjugates for tumor growth inhibitory activities--development of highly efficacious cytotoxic agents” (Eur J Med Chem, 2010):
# Key:
# Type in all cases: functional
# M14 = assay: Growth inhibition of human M14 cells
# NCI-H460 = assay: Growth inhibition of human NCI-H460 cells
# KM12 = assay: Growth inhibition of human KM12 cells assessed tumor cell growth at 10^-5 M; design: scale not given: the % may be the effect or the level left
# How it was run: (§1)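 NCI 60-human-tumor-cell-line panel screen. Each compound was tested at a single concentration of 10^-5 M, and percent growth of tumor cells was recorded for each cell line. Growth inhibition was expressed from these percent-growth values.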
# SK-OV-3 = assay: Growth inhibition of human SKOV3 cells
# A498 = assay: Growth inhibition of human A498 cells
# NCI-H226 = assay: Growth inhibition of human NCI-H226 cells assessed tumor cell growth at 10^-5 M; design: scale not given: the % may be the effect or the level left; how it was run: as §1
# T47D = assay: Growth inhibition of human T47D cells assessed tumor cell growth at 10^-5 M; design: scale not given: the % may be the effect or the level left
# How it was run: (§2)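 Single-dose screen at 10^-5 M across the 60 human tumor cell line panel, run to NCI standards. The value is the percent growth of each cell line in the presence of compound. Compounds active at this dose moved on to five-concentration testing (10^-4 to 10^-8 M).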
# SW-620 = assay: Growth inhibition of human SW620 cells
# MDA-MB-435 = assay: Growth inhibition of human MDA-MB-435 cells
# MCF7 = assay: Growth inhibition of human MCF7 cells assessed tumor cell growth at 10^-5 M; design: scale not given: the % may be the effect or the level left; how it was run: as §1
# EKVX = assay: Growth inhibition of human EKVX cells
# SF-539 = assay: Growth inhibition of human SF539 cells
# OVCAR-3 [1] = assay: Growth inhibition of human OVCAR3 cells assessed tumor cell growth at 10^-5 M; design: scale not given: the % may be the effect or the level left; how it was run: as §1
# UO-31 = assay: Growth inhibition of human UO31 cells assessed tumor cell growth at 10^-5 M; design: scale not given: the % may be the effect or the level left; how it was run: as §2
# OVCAR-3 [2] = assay: Growth inhibition of human OVCAR3 cells
# MDA-MB-468 = assay: Growth inhibition of human MDA-MB-468 cells
# SF-268 = assay: Growth inhibition of human SF268 cells
# DU-145 = assay: Growth inhibition of human DU145 cells assessed tumor cell growth at 10^-5 M; design: scale not given: the % may be the effect or the level left; how it was run: as §1
# HCC 2998 = assay: Growth inhibition of human HCC2998 cells
# HCT-15 = assay: Growth inhibition of human HCT15 cells
# TK-10 = assay: Growth inhibition of human TK10 cells
# IGROV-1 = assay: Growth inhibition of human IGROV1 cells
# How it was run: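 Follow-up panel testing at five concentrations (10^-4, 10^-5, 10^-6, 10^-7 and 10^-8 M) across the 60 human tumor cell lines. GI50 was obtained for each line from the concentration-response data, with the panel average GI50 also reported.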
# SN12C = assay: Growth inhibition of human SN12C cells assessed tumor cell growth at 10^-5 M; design: scale not given: the % may be the effect or the level left; how it was run: as §1
# [3] = read-out: LC50 (the source's name)
compound,measurement,setting,value
O=C1/C(=C\c2coc3ccccc3c2=O)c2ccccc2N1c1c(Cl)cccc1Cl,GI50,M14,5.2 µM
same,CC50,M14; [3],> 100 µM
same,GI50,NCI-H460,2000 nM
same,CC50,NCI-H460; [3],> 100 µM
same,Activity,KM12,27.09%
same,GI50,SK-OV-3,35.4 µM
same,CC50,SK-OV-3; [3],> 100 µM
same,GI50,A498,4.3 µM
same,CC50,A498; [3],> 100 µM
same,Activity,NCI-H226,90.68%
same,Activity,T47D,30.04%
same,GI50,SW-620,5.2 µM
same,CC50,SW-620; [3],> 100 µM
same,GI50,MDA-MB-435,2600 nM
same,CC50,MDA-MB-435; [3],> 100 µM
same,Activity,MCF7,31.61%
same,GI50,EKVX,2800 nM
same,CC50,EKVX; [3],> 100 µM
same,GI50,SF-539,3000 nM
same,CC50,SF-539; [3],> 100 µM
same,Activity,OVCAR-3 [1],16.79%
same,Activity,UO-31,42.56%
same,GI50,OVCAR-3 [2],2600 nM
same,CC50,OVCAR-3 [2]; [3],> 100 µM
same,GI50,MDA-MB-468,2400 nM
same,CC50,MDA-MB-468; [3],> 100 µM
same,GI50,SF-268,3.3 µM
same,CC50,SF-268; [3],> 100 µM
same,Activity,DU-145,24.59%
same,GI50,HCC 2998,4.2 µM
same,CC50,HCC 2998; [3],> 100 µM
same,GI50,HCT-15,600 nM
same,CC50,HCT-15; [3],> 100 µM
same,GI50,TK-10,3.3 µM
same,CC50,TK-10; [3],> 100 µM
same,GI50,IGROV-1,1600 nM
same,CC50,IGROV-1; [3],97.9 µM
same,Activity,SN12C,59.48%
